Test results as given in ChEMBL document CHEMBL2331493, “Chemical tagging of a drug target using 5-sulfonyl tetrazole” (Bioorg Med Chem Lett, 2013).
Active and inactive are the calls of the source. The calls are words filed in the database; no cut-off is given here.

Legend:
[1] = biological target: Peptidyl-prolyl cis-trans isomerase A (Homo sapiens) (UniProt P62937); assay: Binding affinity to cyclophilin A in human Jurkat cell lysates at 1.1 uM after 24 hrs by SDS-PAGE analysis
Summary of the method: (§1)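 Biotinylated probe incubated with a lysate of Jurkat cells (human leukemia T cells). The lysate was then mixed with streptavidin beads to pull down proteins with affinity for the probe. Bead-captured proteins were resolved by SDS–PAGE, and protein bands were read out.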

[2] = biological target: Peptidyl-prolyl cis-trans isomerase A (Homo sapiens) (UniProt P62937); assay: Binding affinity to cyclophilin A in human Jurkat cell lysates at 1.1 uM after 24 hrs by Western blot analysis
[3] = biological target: Peptidyl-prolyl cis-trans isomerase A (Homo sapiens) (UniProt P62937); assay: Binding affinity to biotin-tagged cyclophilin A in human Jurkat cell lysates at 1.1 uM after 24 hrs by SDS-PAGE analysis; summary of the method: as §1
[4] = biological target: Peptidyl-prolyl cis-trans isomerase A (Homo sapiens) (UniProt P62937); assay: Binding affinity to cyclophilin A in human Jurkat cell lysates at 1.1 uM after 24 hrs by SDS-PAGE analysis in presence of cyclosporine A
[5] = biological target: Peptidyl-prolyl cis-trans isomerase A (Homo sapiens) (UniProt P62937); assay: Binding affinity to cyclophilin A in human Jurkat cell lysates at 1.1 uM after 24 hrs by SDS-PAGE analysis in presence of N-ethylmaleimide

Chain of Peptidyl-prolyl cis-trans isomerase A (Homo sapiens) (P62937 whole entry, looked up): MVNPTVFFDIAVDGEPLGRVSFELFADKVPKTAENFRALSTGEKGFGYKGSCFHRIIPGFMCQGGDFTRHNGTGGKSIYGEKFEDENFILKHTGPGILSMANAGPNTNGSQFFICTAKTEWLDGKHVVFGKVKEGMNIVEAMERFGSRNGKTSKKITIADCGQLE

| Compound | Activity [1] | Activity [2] | Activity [3] | Activity [4] | Activity [5] |
| --- | --- | --- | --- | --- | --- |
| CC(C)(C)OC(=O)NCCCC(=O)NCCCCNC(=O)CCS(=O)(=O)c1nnnn1CCCCCNC(=O)CCCC[C@@H]1SC[C@@H]2NC(=O)N[C@@H]21 | inactive |  |  |  |  |
| CC(C)(C)OC(=O)NCCCC(=O)NCCCCNC(=O)CCSc1nnnn1CCCCCNC(=O)CCCC[C@@H]1SC[C@@H]2NC(=O)N[C@@H]21 | inactive |  |  |  |  |
| CC[C@@H]1NC(=O)[C@H]([C@H](O)[C@H](C)C/C=N\OCC(=O)NCCCC(=O)NCCCCNC(=O)CCSc2nnnn2CCCCCNC(=O)CCCC[C@@H]2SC[C@@H]3NC(=O)N[C@@H]32)N(C)C(=O)[C@H](C(C)C)N(C)C(=O)[C@H](CC(C)C)N(C)C(=O)[C@H](CC(C)C)N(C)C(=O)[C@@H](C)NC(=O)[C@H](C)NC(=O)[C@H](CC(C)C)N(C)C(=O)[C@H](C(C)C)NC(=O)[C@H](CC(C)C)N(C)C(=O)CN(C)C1=O | Active | Active | inactive | inactive |  |
| CC[C@@H]1NC(=O)[C@H]([C@H](O)[C@H](C)C/C=N\OCC(=O)NCCCC(=O)NCCCCNC(=O)CCS(=O)(=O)c2nnnn2CCCCCNC(=O)CCCC[C@@H]2SC[C@@H]3NC(=O)N[C@@H]32)N(C)C(=O)[C@H](C(C)C)N(C)C(=O)[C@H](CC(C)C)N(C)C(=O)[C@H](CC(C)C)N(C)C(=O)[C@@H](C)NC(=O)[C@H](C)NC(=O)[C@H](CC(C)C)N(C)C(=O)[C@H](C(C)C)NC(=O)[C@H](CC(C)C)N(C)C(=O)CN(C)C1=O | Active | Active |  | inactive | Active |
